To fix the notation:
B1: NELF-E aptamer (parent)
chain: CCCAACGACUGCCGAGCGAGAUUACGCUUGAGCGCCCCACUGAGGAUGCCCACGGGCGAUUGGGGCACGG

The series covers variants of B1. Nature of the series: HiTS-RAP. The conditions noted are these: with NELF-E (Drosophila). A digest of the protocol: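 Aptamer DNA templates bearing a T7 promoter and a ter site were sequenced on an Illumina GAIIx flowcell. T7 RNA polymerase then transcribed them in situ, and GST-Tus halted transcription over 30 minutes at 37°C. After a 30-minute room-temperature equilibration with NELF-E-mOrange at 0.064 to 1000 nM in HEPES binding buffer, clusters were imaged, using only the first binding curve. Intensities normalised to sequencing intensity were averaged per sequence and fitted with weighted Hill fits to give Kd, retaining only fits whose variance stayed under 1,000,000.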
By Kd is commonly meant the equilibrium constant for the complex coming apart. As for CCCAACGACUGCCGAGCGAGAUUACGCUUGAGUGCCCCACUGAGGAUGCCCACGGGCGAUUGGGGCACGG [C33U], the Kd amounted to 4.92 nM. For CCCAACGACUGCCGAGCGAGAUUACGCUUGAGGGCCCCACUGAGGAUGCCCACGGGCGAUUGGGGCACGG [C33G], the Kd stood at 5.4 nM.

On to CCCAACGACUGCCGAGCGAGAUUACGCUUGAGAGCCCCACUGAGGAUGCCCACGGGCGAUUGGGGCACGG [C33A], for which the Kd was determined as 4.67 nM. For CCCAACGACUGCCGAGCGAGAUUACGCUUGAGCACCCCACUGAGGAUGCCCUCGGGCGAUUGGGGCACGG [G34A A52U], the Kd was 20.7 nM.

As to CCCAACGACUGCCGAGCGAGAUUACGCUUCAGCGCCCCACUGAGGAUGCCCACGGGCGAUUGGGGCACGG [G30C], the Kd came to 6.15 nM. For CCCAACGACUGCCGAGCGAGAUUACGCUUUAGCGCCCCACUGAGGAUGCCCACGGGCGAUUGGGGCACGG [G30U] the value was 5.41 nM; for CCCAACGACUGCCGAGCGAGAUUACGCUUAAGCGCCCCACUGAGGAUGCCCACGGGCGAUUGGGGCACGG [G30A], 4.41 nM; for CCCAACGACUGCCGAGCGAGAUUACGCUUGGGCGCCCCACGGAGGAUGCCCACGGGCGAUUGGGGCACGG [A31G U41G], 6.51 nM.

CCCAACGACUGCCGAGCGAGAUUACGCUUGUGCGCCCCUCUGAGGAUGCCCACGGGCGAUUGGGGCACGG [A31U A39U]: the Kd worked out at 38.1 nM. Take CCCAACGACUGCCGAGCGAGAUUACGCUUGUGCGCCCCACUGAGGAUGCCCAUGGGCGAUUGGGGCACGG [A31U C53U]: the equilibrium dissociation constant (Kd) stood at 3.69 nM. Then CCCAACGACUGCCGAGCGAGAUUACGCUUGAGGUCCCCACUGAGGAUGCCCACGGGCGAUUGGGGCACGG [C33G G34U], with 5.51 nM. For CCCAACGACUGCCGAGCGAGAUUACGCUUGAGCACCCCACUGAGGAUGCCCACGGGCGAUUGGGGCACGG [G34A] the value was 6.53 nM; for CCCAACGACUGCCGAGCGAGAUUACGCUGGAGCGCCCCACUGAGGAUGCCCACUGGCGAUUGGGGCACGG [U29G G54U], 6.72 nM; for CCCAACGACUGCCGAGCGAGAUUACGCUGGAGCGCCCCACUGAGGAUGCCCACAGGCGAUUGGGGCACGG [U29G G54A], 13.1 nM. CCCAACGACUGCCGAGCGAGAUUACGCUUGGGCGCCCCACUGAGGAUGCCCACGGGCGAUUGGGGCUCGG [A31G A67U]: the Kd was 10.7 nM. For CCCAACGACUGCCGAGCGAGAUUACGCUGGAGCGCCCCACUGAGGAUACCCACGGGCGAUUGGGGCACGG [U29G G48A] the value was 11.3 nM. Then CCCAACGACUGCCGAGCGAGAUUACGCUGGAGCGCCCCACUGAGGAUUCCCACGGGCGAUUGGGGCACGG [U29G G48U], with 6.22 nM. For CCCAACGACUGCCGAGCGAGAUUACGCUGGAGCGCCCCACUGAGGAUGCCCACGCGCGAUUGGGGCACGG [U29G G55C] the value was 5.81 nM; for CCCAACGACUGCCGAGCGAGAUUACGCUGGAGCGCCCCACUGAGGAUGCCCACGAGCGAUUGGGGCACGG [U29G G55A], 7.74 nM; for CCCAACGACUGCCGAGCGAGAUUACGCUGGAGCGCCCCACUGAGGAUGCCCACGUGCGAUUGGGGCACGG [U29G G55U], 6.64 nM.

In the case of CCCAACGACUGCCGAGCGAGAUUACGCUUGGGCGCCCCACUGGGGAUGCCCACGGGCGAUUGGGGCACGG [A31G A43G], the Kd came to 11.3 nM. For CCCAACGACUGCCGAGCGAGAUUACGCUUGAACGCCCCACGGAGGAUGCCCACGGGCGAUUGGGGCACGG [G32A U41G] the value was 5.08 nM. Then CCCAACGACUGCCGAGCGAGAUUACGCUUGAACGCCCCACUGAGGAUGCCCACGGGCGAUUGGGGCACGG [G32A], with 4.35 nM; and CCCAACGACUGCCGAGCGAGAUUACGCUUGAUCGCCCCACUGAGGAUGCCCACGGGCGAUUGGGGCACGG [G32U], with 5.38 nM. For CCCAACGACUGCCGAGCGAGAUUACGCUUGACCGCCCCACUGAGGAUGCCCACGGGCGAUUGGGGCACGG [G32C] the value was 4.57 nM.

With CCCAACGACUGCCGAGCGAGAUUACGCUUGGGCGCCCCACUGAGGAUGCCCUCGGGCGAUUGGGGCACGG [A31G A52U], the Kd came to 21.5 nM. Then CCCAACGACUGCCGAGCGAGAUUACGCUUGGGCGCCCCACUGAGGAUGCCCACGAGCGAUUGGGGCACGG [A31G G55A], with 9.56 nM; and CCCAACGACUGCCGAGCGAGAUUACGCUGGAGCGCCCCACUGAGGAUGCCCACGGGCGAUUGAGGCACGG [U29G G63A], with 11.4 nM; and CCCAACGACUGCCGAGCGAGAUUACGCUGGAGCGCCCCACUGAGGAUGCCCACGGGCGAUUGUGGCACGG [U29G G63U], with 12.4 nM. Then CCCAACGACUGCCGAGCGAGAUUACGCUUGGGCGCCCCACUGAGGAUGCCCACGGGCGAUUGGGGCACGG [A31G], with 6.92 nM.

On to CCCAACGACUGCCGAGCGAGAUUACGCUUGUGCGCCCCACUGAGGAUGCCCACGGGCGAUUGGGGCACGG [A31U], for which the Kd was found to be 5.92 nM. CCCAACGACUGCCGAGCGAGAUUACGCUUGCGCGCCCCACUGAGGAUGCCCACGGGCGAUUGGGGCACGG [A31C]: the Kd came out at 4.61 nM. For CCCAACGACUGCCGAGCGAGAUUACGCUUUGGCGCCCCACUGAGGAUGCCCACGGGCGAUUGGGGCACGG [G30U A31G] the value was 6.4 nM; for CCCAACGACUGCCGAGCGAGAUUACGCUUGAGGGCCCCACGGAGGAUGCCCACGGGCGAUUGGGGCACGG [C33G U41G], 7.38 nM. For CCCAACGACUGCCGAGCGAGAUUACGCUGGAGCGCCCCACUGAAGAUGCCCACGGGCGAUUGGGGCACGG [U29G G44A] the value was 94.7 nM. For CCCAACGACUGCCGAGCGAGAUUACGCUGGAGCGCCCCACUGAUGAUGCCCACGGGCGAUUGGGGCACGG [U29G G44U] the value was 8.78 nM; for CCCAACGACUGCCGAGCGAGAUUACGCUGGAGCGCCCCACUGAGGAUGCCCACGGACGAUUGGGGCACGG [U29G G56A], 5.64 nM; for CCCAACGACUGCCGAGCGAGAUUACGCUGGAGCGCCCCACUGAGGAUGCCCACGGUCGAUUGGGGCACGG [U29G G56U], 5.44 nM.

(Values after the RNAGym collection of RNA variant scans (doi:10.1038/nmeth.2970).)
